Results published in publication PMC5099097 (Antiviral research, 2016).

Tests used:
HCMV T3429 (UL54 mutant) = experiment: SEAP assay, recombinant GCV-resistant HCMV T3429 on MRC-5 cells; type: cell-based, human cytomegalovirus; settings: Supplemental Table 1 (values not available)
HCMV T3252 (UL97 mutant) = experiment: SEAP assay, recombinant GCV-resistant HCMV T3252 on MRC-5 cells; type: cell-based, human cytomegalovirus; settings: Supplemental Table 1 (values not available)
HCMV TB40E [1] = experiment: GCV and p5RD alone and combined, TB40E-Luc on MRC-5 cells; type: cell-based, human cytomegalovirus; settings: 3 μM GCV alone
HCMV TB40E [2] = experiment: Luciferase assay: peptide reduction of HCMV TB40E-Luc infection of MRC-5 cells; type: cell-based, human cytomegalovirus; settings: peptide concentration >200 μM
HCMV TB40E [3] = experiment: Luciferase assay: TB40E-Luc infection of MRC-5, HFF, ARPE-19 and HAEC cells; type: cell-based, human cytomegalovirus; settings: 200 μM peptide added 30 min prior to infection, ARPE-19, HAEC
In short: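 At 80–85% confluency, cells (MRC-5, HFF, ARPE-19 or HAEC) got 200 μM peptide in 10% FBS/PBS, or vehicle alone, 30 min before HCMV TB40E (luciferase, UL18 promoter) at ~35–50 pfu (~2500–3000 RLU). Inoculum was removed after 60 min at 37 °C. Cells were lysed after 3 days and luminescence read. Uninfected background was subtracted and values normalized to infected untreated cells. Three experiments, three replicates each.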

[4] = design: species or system BALB/c mice; settings: mouse, in vivo, iv
MCMV = settings: relative to p5; ref Dogra et al., 2015; Martin et al., 2013; Wall et al., 2011; cited from earlier work

Compound	susceptibility of T3429 to GCV (HCMV T3429 (UL54 mutant))	susceptibility of T3252 to GCV (HCMV T3252 (UL97 mutant))	reduction in HCMV infection (HCMV TB40E [1])	reduction of HCMV infection (HCMV TB40E [2]) [%]	reduction of HCMV infection in all cell types (HCMV TB40E [3]) [%]	time by which the majority of the peptide was excreted or degraded [4] [h]	time retained at high levels in the spleen, liver and kidneys post injection [4]	blocks MCMV infection more efficiently than p5 (fold) (MCMV) [x]
Nc1nc(O)c2ncn(COC(CO)CO)c2n1 [GCV, ganciclovir]	resistant to high concentrations	resistant to high concentrations	~ 95%	–	–	–	–	–
GGGYSRAQRAQARQARQAQRARGARQ [p5R]	–	–	–	≥ 90	> 80	≤ 4	rapidly dehalogenated and/or excreted	2
